# Screens deposited in PubChem by several laboratories.
# RBBP9 inh: human RBBP9 inhibitors, primary screen, biochemical, fluorescence polarization, FP-Rh probe, HTS; AID 1515, 2009; inhibition, % at 7.94 µM; recombinant RBBP9; Serine hydrolase RBBP9 (Homo sapiens), O75884; actives 0.2% (n = 220,000);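 active means inhibition above the campaign mean of all tested compounds plus 3 SD, cut at about 14% in these data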
# Target sequence (O75884 whole entry, looked up): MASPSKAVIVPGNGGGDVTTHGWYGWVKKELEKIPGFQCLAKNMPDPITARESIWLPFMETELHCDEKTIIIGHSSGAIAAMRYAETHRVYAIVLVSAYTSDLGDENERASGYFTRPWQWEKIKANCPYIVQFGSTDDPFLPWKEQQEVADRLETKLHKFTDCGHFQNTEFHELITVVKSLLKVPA
#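 Controls: DMSO-treated enzyme wells and wells lacking RBBP9 | Material: RBBP9 protein | Technique: Fluorescence polarization | Replication: Single well per compound, no replicates | Buffer or medium: Tris-NaCl-Pluronic buffer, pH 8.0 | Timing: 30 min compound preincubation, 45 min probe labeling, 25 °C | Read-out basis: Percent inhibition from mP, scaled between DMSO and no-protein wells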
# Rin1 Abl inh: inhibitors of Rin1-Abl protein binding, primary screen, biochemical, TR-FRET | inhibition, % at 7.35 µM | actives 0.4% (n = 360,000) | Tyrosine-protein kinase ABL1 (Homo sapiens) + Ras and Rab interactor 1 (Homo sapiens), …; in the data active means inhibition above about 5%, passing the limit was not always enough
# UBC13 inh: UBC13 polyubiquitin chain formation inhibitors, primary screen, biochemical, TR-FRET, uHTS. Ubiquitin-conjugating enzyme E2 N (Homo sapiens), P61088. inhibition, % at 20 µM. actives 0.47% (n = 330,000). AID 485273, 2010; in the data active means inhibition above about 45%, passing the limit was not always enough
# SUMO HTRF inh: inhibitors of in vitro SUMOylation cascade, primary screen, biochemical, HTRF, uHTS. SUMO-conjugating enzyme UBC9 (Homo sapiens), P63279. HTRF SUMOylation assay, SAE1/SAE2 + UBC9. actives 0.36% (n = 290,000). inhibition, % at 35 µM; in the data active means inhibition above about 50%, passing the limit was not always enough
# Target sequence (P63279 whole entry, looked up): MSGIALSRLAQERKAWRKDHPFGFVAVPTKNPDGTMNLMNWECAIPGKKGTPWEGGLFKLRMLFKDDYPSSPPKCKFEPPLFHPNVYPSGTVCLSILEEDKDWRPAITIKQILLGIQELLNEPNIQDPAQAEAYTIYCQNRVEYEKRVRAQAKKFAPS
# ALR inh: inhibitors of human ALR sulfhydryl oxidase, primary screen, biochemical, H2O2 detection, HRP-luminol luminescence, single point. FAD-linked sulfhydryl oxidase ALR (Homo sapiens), P55789. purified ALR, DTT oxidation. inhibition, % (test concentration not listed). actives 3.8% (n = 290,000). AID 485317, 2010;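 active means mean replicate inhibition above about 79%, with every replicate also reaching it, limit read from the data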
# Target sequence (P55789 whole entry, looked up): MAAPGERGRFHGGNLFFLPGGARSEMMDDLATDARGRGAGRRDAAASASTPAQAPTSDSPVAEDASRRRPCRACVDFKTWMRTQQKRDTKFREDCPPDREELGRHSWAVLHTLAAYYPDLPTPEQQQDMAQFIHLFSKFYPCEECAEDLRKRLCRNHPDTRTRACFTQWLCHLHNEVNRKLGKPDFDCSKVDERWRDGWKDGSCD
# PREPL inhibitor: PREPL enzyme inhibitors, primary screen, biochemical, fluorescence polarization; Prolyl endopeptidase-like (Homo sapiens), Q4J6C6; recombinant PREPL, fluorescence polarization activity-based probe; inhibition, % at 5.96 µM; actives 0.68% (n = 320,000); AID 2751, 2010; in the data active means inhibition above about 43%
# Numbers stand for hits; i = inactive; nt = no result given. This is a sample that favours compounds with a hit; in the whole collection about 4.3% have one here.
SMILES,RBBP9 inh,Rin1 Abl inh,UBC13 inh,SUMO HTRF inh,ALR inh,PREPL inhibitor
CN(C)c1ncnc2c1ncn2[C@H]1CN(Cc2ccccc2)C[C@@H](CO)O1,nt,i,nt,nt,nt,nt
COc1ccc(Nc2ccccc2NC(=O)c2ccccc2Br)cc1,nt,i,i,i,82.3,i
Cc1cc2cc(C=C(C#N)C#N)c(Cl)nc2cc1C,i,i,i,i,97.6,i
COc1cccc(N2CCN(C(=O)CCS(=O)(=O)c3ccc4c(c3)oc(=O)n4C)CC2)c1,nt,i,i,i,98,i
O=C(COc1ccccc1/C=C1\SC(=O)NC1=O)Nc1ccccc1,i,i,i,i,nt,i
COC1=C/C(=C/c2c(N)n3nc(CC(=O)N4CCCCC4)sc3nc2=O)C=CC1=O,nt,i,i,i,100,i
CC(C)(C)c1[nH]nc2c1C(c1cccnc1)C(C#N)=C(N)O2 (centres undefined),i,i,i,i,i,i
O=C1C2CCCCC2C(=O)N1c1ccc(S(=O)(=O)Nc2ncccn2)cc1 (centres undefined),nt,i,i,i,nt,i
CC1=C(C(=O)N(C)C)CC(CC(=O)NCCCN(C)C)C(=O)N1CCCN1CCCC1=O (centres undefined),nt,i,nt,nt,nt,nt
COc1cc(NC(=O)CSc2nc(=O)n(CCCN3CCOCC3)c3c2CCC3)cc(OC)c1,nt,i,i,nt,99,i
COc1cc(NS(C)(=O)=O)ccc1Nc1c2ccccc2nc2ccccc12,nt,i,i,nt,99,i
Clc1ccc(/C=N/Nc2ncnc3nc[nH]c23)cc1,i,i,i,i,93,i
Cc1cccc(CN2CCN(C3CN(C4CCCCC4)S(=O)(=O)C3)CC2)c1 (centres undefined),nt,i,nt,nt,nt,nt
COc1ccc(C(=O)NC(=S)Nc2cccc3ncccc23)cc1[N+](=O)[O-],nt,i,i,i,i,i
Oc1ccc(/C=N/Nc2cc(N3CCCC3)nc(N3CCCC3)n2)cc1O,i,i,i,63,90,i
Cc1ccc(S(=O)(=O)NCC(=O)OCC(=O)Nc2ccc3c(c2)OCCO3)cc1,nt,i,i,nt,nt,i
O=C(O)CCC(=O)Nc1ccccc1Oc1ccccc1,i,i,i,i,i,i
O=C(CCN1CCCCO1)N1CCCC(Nc2ccc(F)cc2)C1 (centres undefined),nt,i,i,i,94.7,i
CCC(C(=O)N1CCN(Cc2ccc3c(c2)OCO3)CC1)n1c(=O)[nH]c2ccccc2c1=O (centres undefined),nt,i,i,i,i,i
COc1cc(Cl)ccc1NC(=O)COc1ccccc1C(=O)NN,i,i,i,i,i,i
CC(=O)Nc1ccc(/C=C2\CCc3ccccc3C2=O)cc1,nt,i,i,i,i,i
CC(=O)N1CCN=C1SCc1cccc(C(F)(F)F)c1,i,i,i,i,98.7,i
Cc1ccc(C(=O)NC(=S)NNC(=O)c2ccccc2)cc1,nt,i,i,i,98,i
C=CCCN(Cc1ccccc1)S(=O)(=O)c1cc(Br)ccc1Br,nt,i,i,nt,i,i
CCCCCC#CCC#CCC#CCC#CCCCC(=O)O,i,nt,i,58.2,nt,i
SMILES,RBBP9 inh,Rin1 Abl inh,UBC13 inh,SUMO HTRF inh,ALR inh,PREPL inhibitor
O=C(O)COc1ccc(/C=N/NC(=O)c2cccc3ccccc23)cc1,nt,i,i,i,nt,i
CC1(C(=O)NS(=O)(=O)c2cccc(Cl)c2)CCN1C(=O)Cc1ccc(-c2ccccc2)cc1 (centres undefined),nt,i,nt,nt,nt,nt
CC(=O)Oc1ccc(C(=O)O)c(OC(C)=O)c1,i,i,i,i,i,i
COc1ccc2[nH]c(C(=O)O)c(NS(=O)(=O)c3ccc(OC)c(OC)c3)c2c1,i,i,i,i,nt,i
Cc1sc2ncnc(SCC(=O)N3CCCC(C(F)(F)F)C3)c2c1C (centres undefined),nt,i,i,i,i,i
Cc1noc(C)c1CSCC(=O)NCCN1C(=O)S/C(=C\c2ccccc2F)C1=O,nt,i,i,nt,i,i
Clc1c(CSc2nc3ccccc3o2)nc2ccccn12,i,i,i,i,98,i
COc1cc(F)ccc1-c1cc(C(=O)NCc2ccc(C(F)(F)F)cc2)[nH]n1,nt,i,nt,nt,nt,nt
COCCOC(=O)CSc1ncccc1-c1nc2cc(C)c(C)cc2[nH]1,i,i,i,i,98.4,i
COC(=O)c1cc(NS(=O)(=O)c2cccc(Cl)c2)ccc1N1CCOCC1,i,i,i,i,i,i
Cn1ccnc1/C(=N\NC(=O)c1ccccc1)c1cccc([N+](=O)[O-])c1,i,i,i,i,95.5,i
C=CCOC(=O)C1=C(C)NC(SCC(=O)Nc2ccc(C)c(Cl)c2)=C(C#N)C1c1ccco1 (centres undefined),i,i,i,i,98,i
COc1cccc(C2c3[nH]c4ccccc4c3C[C@H]3C(=O)N(c4ccccc4C(=O)N4CCC[C@H]4C(=O)O)C(=O)N23)c1 (some centres undefined),nt,i,i,i,98.2,i
CC1(C)CC(=O)C2=C(C1)N(Cc1ccco1)C(=O)C2(NC(=O)c1ccc(Cl)cc1Cl)C(F)(F)F (centres undefined),i,i,i,i,98,i
N#CC(C#N)=Cc1c(N2CCN(c3ccccc3)CC2)nc2ccccn2c1=O,nt,i,i,i,i,i
Cc1ccc(NC(=O)c2ncn(CC(=O)NCc3ccc4c(c3)OCO4)n2)cc1C,nt,i,nt,nt,nt,nt
Cc1ccc(N2C(=O)CSC2c2ccccn2)cc1Cl (centres undefined),i,i,i,i,98.8,i
O=C(Nc1cccc(S(=O)(=O)NC2=NCCCCC2)c1)c1cc(-c2ccco2)nc2ccccc12,i,i,i,81,i,i
Cc1ccccc1C(=O)NNC(=S)NC(=O)c1ccccc1,i,i,i,i,98,i
CC1CC(C)CN(C(=O)CCCn2c(=S)[nH]c3ccccc3c2=O)C1 (centres undefined),i,i,i,i,96.2,i
CC(C)n1c(=S)[nH]c2scc(-c3cccs3)c2c1=O,i,i,i,i,90,i
Cc1cc(C)n(CCC(=O)N/N=C/c2ccc(O)cc2)n1,i,i,i,i,99,i
CC(=O)Nc1ccc(NC(=O)C(C)OC(=O)COc2ccc(Nc3ccccc3)cc2)cc1 (centres undefined),nt,i,i,nt,99,i
N#Cc1c(-c2ccccc2)cc(-c2ccco2)c(C#N)c1N,i,nt,nt,53,nt,nt
Cc1cccc(-c2nc(CS(=O)CC(=O)NC3CCCCC3)c(C)o2)c1 (centres undefined),nt,i,i,i,99,i
SMILES,RBBP9 inh,Rin1 Abl inh,UBC13 inh,SUMO HTRF inh,ALR inh,PREPL inhibitor
O=C(/C=C/c1ccco1)N(Cc1ccc(Cl)cc1)C1CCS(=O)(=O)C1 (centres undefined),i,i,i,i,i,i
CCOC(=O)C(CSCC(=O)c1ccc(Br)cc1)NC(=O)OC(C)(C)C (centres undefined),i,nt,i,i,98.5,i
Cc1ccc(S(=O)(=O)c2cn(C)c3cc(N4CCOCC4)c(F)cc3c2=O)cc1,nt,i,i,i,i,i
Cc1cc(OC(C(=O)O)c2ccccc2)c2c(C)c(Cc3ccccc3)c(=O)oc2c1 (centres undefined),i,i,i,51,i,i
O=S1(=O)CC(N2CCN(CCO)CC2)CN1Cc1cn(Cc2ccccc2C(F)(F)F)nn1 (centres undefined),nt,i,nt,nt,nt,nt
Cc1ccc(-c2c(C(=O)O)c(C(=O)O)c3n2CSC3)cc1,nt,i,i,i,93,i
